Measurements of several laboratories.
Lines come from different studies, so protocols differ.
AMY2: Pancreatic alpha-amylase (AMY2, Sus scrofa, UniProt P00690)
malE: malE (Escherichia coli, UniProt P0AEX9)
IAPP: Islet amyloid polypeptide (IAPP, Homo sapiens, UniProt P10997)

SMILES | target | observed | mode | method | notes | measurement | value
FC(F)(F)c1ccc(/C=N/N=C/c2ccc(C(F)(F)F)cc2)cc1 | AMY2 | enzyme activity | inhibitor | – | – | IC50 | 270 µM
C[C@H]1O[C@H](O[C@H]2[C@H](O)[C@@H](O)[C@@H](O[C@H]3[C@H](O)[C@@H](O)C(O)O[C@@H]3CO)O[C@@H]2CO)[C@H](O)[C@@H](O)[C@@H]1N[C@H]1C=C(CO)[C@@H](O)[C@H](O)[C@H]1O (stereo partly drawn) | malE | binding | – | ITC | – | Kd | 0.36 µM
COc1ccc(-c2cc(=O)c3c(OC)c(OC)c(OC)c(OC)c3o2)cc1OC | IAPP | binding | – | ITC | – | Kd | 2.79 µM
Clc1ccccc1/C=N/N=C/c1ccccc1Cl | AMY2 | enzyme activity | inhibitor | – | – | IC50 | 478 µM
CC(=O)Nc1ccc(Nc2nc(-c3sc(N)nc3C)cs2)cc1 | Lysyl oxidase homolog 2 (LOXL2, Homo sapiens, UniProt Q9Y4K0) | enzyme activity | inhibitor | fluorescence | with preincubation | IC50 | 0.95 µM
CCCc1ccc(O)c(OC)c1 | OR8H1 (Homo sapiens, UniProt Q8NGG4) | cAMP | agonist | luciferase | – | EC50 | > 600 µM
OC[C@@H](O)[C@@H](O[C@H]1O[C@H](CO)[C@@H](O[C@H]2O[C@H](CO)[C@@H](O[C@H]3O[C@H](CO)[C@@H](O)[C@H](O)[C@H]3O)[C@H](O)[C@H]2O)[C@H](O)[C@H]1O)[C@H](O)[C@@H](O)CO | malE | binding | – | ITC | – | Kd | 4.44 µM
COc1ccc(-c2cc(=O)c3c(OC)c(OC)c(OC)cc3o2)cc1OC | IAPP | binding | – | ITC | – | Kd | 3.06 µM
CC(C)(C)OC(=O)N1CCN(Cc2ccn(Cc3ccc(Cl)cc3)c(=O)c2O)CC1 | Lysine-specific demethylase 4D (KDM4D, Homo sapiens, UniProt Q6B0I6) | enzyme activity | inhibitor | – | – | IC50 | 3.35 µM
